{"data": "Assay results gathered from unrelated publications", "ST14": "Suppressor of tumorigenicity 14 protein (ST14, Homo sapiens, UniProt Q9Y5Y6)", "CDK2 with cyclin A2": "Cyclin-dependent kinase 2, with cyclin A2 (CDK2, Homo sapiens, UniProt P24941)"}
{"SMILES": "COc1cc(-c2cncc3c2CN(C)Cc2cc(N4CCNCC4)ccc2-3)cc(OC)c1OC", "target": "Serine/threonine-protein kinase D3 (PRKD3, Homo sapiens, UniProt O94806)", "effect on": "enzyme activity", "action": "inhibitor", "tested at": "1 µM", "measurement": "remaining activity", "result": "92%"}
{"SMILES": "C=CC(=O)N1CCC(COCC(=O)N2CCN(c3nc(-c4cnc(N)nc4C(F)F)nc(N4CCOC[C@@H]4C)n3)CC2)CC1", "target": "ALK tyrosine kinase receptor (ALK, Homo sapiens, UniProt Q9UM73, L1196M)", "effect on": "binding", "method": "competition with immobilised ligand", "tested at": "1 µM", "measurement": "remaining binding", "result": "77%"}
{"SMILES": "Cc1cc([C@@H](C)Nc2ccccc2C(=O)O)c2nc(N3CCC(F)(F)CC3)c(C#N)c(=O)n2c1", "target": "Angiopoietin-1 receptor (TEK, Homo sapiens, UniProt Q02763)", "effect on": "binding", "method": "competition with immobilised ligand", "tested at": "10 µM", "measurement": "remaining binding", "result": "100%"}
{"SMILES": "CNc1ncc2c(/C=C/C(=O)N3CCC(OC)CC3)nn(Cc3cccc(C(F)(F)F)c3)c2n1", "target": "ALK tyrosine kinase receptor (ALK, Homo sapiens, UniProt Q9UM73)", "effect on": "enzyme activity", "action": "inhibitor", "method": "radiometric", "tested at": "1 µM", "measurement": "remaining activity", "result": "83%"}
{"SMILES": "N=C(N)NCCC[C@H](NC(=O)[C@H](Cc1ccc(C(=O)c2ccccc2)cc1)NC(=O)[C@H](Cc1cscn1)NC(=O)CCc1ccccc1)C(=O)c1nc2ccccc2s1", "target": "ST14", "effect on": "enzyme activity", "action": "inhibitor", "tested at": "0.1 µM", "measurement": "remaining activity", "result": "89%"}
{"SMILES": "CC(=O)Nc1c(N)nc(SCC(=O)N/N=C/c2ccc([N+](=O)[O-])cc2)[nH]c1=O", "target": "CDK2 with cyclin A2", "effect on": "enzyme activity", "action": "inhibitor", "tested at": "0.5 µM", "measurement": "inhibition", "result": "51.5%"}
{"SMILES": "N=C(N)NCCC[C@H](NC(=O)[C@@H](NC(=O)[C@H](Cc1cscn1)NC(=O)CCc1ccccc1)C1CCCCC1)C(=O)c1nc2ccccc2s1", "target": "ST14", "effect on": "enzyme activity", "action": "inhibitor", "tested at": "0.1 µM", "measurement": "remaining activity", "result": "32%"}
{"SMILES": "CC(=O)Nc1c(N)nc(SCC(=O)NN)[nH]c1=O", "target": "CDK2 with cyclin A2", "effect on": "enzyme activity", "action": "inhibitor", "tested at": "0.5 µM", "measurement": "inhibition", "result": "53.4%"}
{"SMILES": "CCCC[C@H](NC(=O)[C@H](Cc1cscn1)NC(=O)CCc1ccccc1)C(=O)N[C@@H](CCCNC(=N)N)C(=O)c1nc2ccccc2s1", "target": "ST14", "effect on": "enzyme activity", "action": "inhibitor", "tested at": "0.1 µM", "measurement": "remaining activity", "result": "37%"}
{"SMILES": "CNC(=O)c1cc(Oc2ccc(NC(=O)Nc3ccc(Cl)c(C(F)(F)F)c3)cc2)ccn1", "target": "CDK2 with cyclin A2", "effect on": "enzyme activity", "action": "inhibitor", "tested at": "0.1 µM", "measurement": "inhibition", "result": "58.2%"}
